What was measured:
Cytochrome P450 3A4 [1] = target: T1, Cytochrome P450 3A4 (Homo sapiens, UniProt P08684); assay: Inhibition of CYP3A4 in human liver microsomes assessed as reduction in midazolam 1'-hydroxylation; assay type: ADME
[2] = Half life in Wistar rat at 1 mg/kg, iv or 10 mg/kg, po; assay type: ADME, organism-based; conditions: in vivo
In short: (§1)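 Rats dosed by iv infusion at 1 mg/kg (n = 2) or orally at 10 mg/kg (n = 3); plasma levels measured, limit of quantification ca. 1 ng/mL.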

Cytochrome P450 2C9 = Cytochrome P450 2C9 (Homo sapiens, UniProt P11712); assay: Inhibition of CYP2C9 in human liver microsomes assessed as reduction in diclofenac 4'-hydroxylation; assay type: ADME
Chain of Cytochrome P450 2C9 (P11712 whole entry): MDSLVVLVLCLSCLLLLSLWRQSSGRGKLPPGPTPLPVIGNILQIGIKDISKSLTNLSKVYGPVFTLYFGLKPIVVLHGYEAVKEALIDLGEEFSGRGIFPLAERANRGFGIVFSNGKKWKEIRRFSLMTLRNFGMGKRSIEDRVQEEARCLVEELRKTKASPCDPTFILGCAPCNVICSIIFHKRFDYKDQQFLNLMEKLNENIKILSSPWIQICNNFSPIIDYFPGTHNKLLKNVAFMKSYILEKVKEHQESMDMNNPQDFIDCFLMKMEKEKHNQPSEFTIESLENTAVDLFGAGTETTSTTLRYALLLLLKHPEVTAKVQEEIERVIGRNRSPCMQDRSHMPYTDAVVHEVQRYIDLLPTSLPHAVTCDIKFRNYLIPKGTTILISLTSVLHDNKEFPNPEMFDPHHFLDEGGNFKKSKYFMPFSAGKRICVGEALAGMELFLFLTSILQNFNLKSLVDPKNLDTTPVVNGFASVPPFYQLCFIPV

[3] = Lipophilicity, logD of the compound; assay type: physicochemical; conditions: octanol/water
Cytochrome P450 3A4 [4] = target: T1, Cytochrome P450 3A4; assay: Inhibition of CYP3A4 in human liver microsomes assessed as reduction in testosterone 6beta-hydroxylation; assay type: ADME
[5] = AUC in Wistar rat at 10 mg/kg, po; assay type: ADME, organism-based, Plasma; set-up: dose 10 mg/kg, route oral; conditions: Wistar, plasma; in short: as §1
[6] = Solubility in neutral pH; assay type: physicochemical
[7] = Clearance in Wistar rat at 1 mg/kg, iv; assay type: ADME, organism-based; set-up: dose 1 mg/kg, route intravenous; conditions: in vivo; in short: as §1
[8] = Cmax in Wistar rat at 10 mg/kg, po; assay type: ADME, organism-based; set-up: dose 10 mg/kg, route oral; conditions: Wistar, in vivo; in short: as §1
[9] = Oral bioavailability in Wistar rat at 10 mg/kg; assay type: ADME, organism-based; conditions: Wistar, in vivo; in short: as §1
Platelet [10] = assay: Inhibition of ADP-induced platelet aggregation in human platelet rich plasma by in-vitro light transmission aggregometry assay; assay type: functional
In short: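 Human platelet-rich plasma incubated with compound, aggregation induced by 3 µM ADP and read by light transmission aggregometry; IC₅₀ derived from concentration–response curve.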

[11] = Solubility in basic pH; assay type: physicochemical
[12] = Volume of distribution at steady state in Wistar rat at 1 mg/kg, iv or 10 mg/kg, po; assay type: ADME, organism-based; conditions: in vivo, read-out: Vdss; in short: as §1
Liver microsome [13] = assay: Metabolic stability assay in rat liver microsomes assessed as parent drug disappearance at 1 uM after 20 mins by HPLC and mass spectrometry method; assay type: ADME
[14] = Potency shift, ratio of IC50 for inhibition of ADP-induced platelet aggregation in human platelet rich plasma to IC50 for displacement of [3H]-2-methyl-thio-adenosine 5'-diphosphate from human recombinant P2Y12 expressed in CHO cell membranes
Liver microsome [15] = assay: Metabolic stability assay in human liver microsomes assessed as parent drug disappearance at 1 uM after 20 mins by HPLC and mass spectrometry method; assay type: ADME
P2Y purinoceptor 12 = P2Y purinoceptor 12 (Homo sapiens, UniProt Q9H244); assay: Displacement of [3H]-2-methyl-thio-adenosine 5'-diphosphate from human recombinant P2Y12 expressed in CHO cell membranes by scintillation counting method
Chain of P2Y purinoceptor 12 (Q9H244 whole entry): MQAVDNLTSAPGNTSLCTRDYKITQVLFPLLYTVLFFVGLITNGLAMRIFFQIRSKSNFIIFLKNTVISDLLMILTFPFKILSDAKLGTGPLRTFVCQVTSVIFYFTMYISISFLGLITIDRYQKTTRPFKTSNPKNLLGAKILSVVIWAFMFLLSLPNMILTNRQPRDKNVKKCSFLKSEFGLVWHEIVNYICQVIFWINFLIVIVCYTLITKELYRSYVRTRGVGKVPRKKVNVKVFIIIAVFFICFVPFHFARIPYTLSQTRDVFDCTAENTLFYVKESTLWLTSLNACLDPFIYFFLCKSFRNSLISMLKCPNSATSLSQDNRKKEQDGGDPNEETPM
In short: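 CHO cells expressing recombinant P2Y₁₂ receptors, incubated with tritium-labeled 2-methyl-thio-adenosine 5'-diphosphate plus test compound; IC₅₀ from displacement curves, each point in triplicate; reference compound run with every compound set, and set re-analyzed if its IC₅₀ fell outside pre-set 95% confidence interval.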

Cytochrome P450 2D6 = Cytochrome P450 2D6 (Homo sapiens, UniProt P10635); assay: Inhibition of CYP2D6 in human liver microsomes assessed as reduction in dextromethorphan-O demethylation; assay type: ADME
Chain of Cytochrome P450 2D6 (P10635 whole entry): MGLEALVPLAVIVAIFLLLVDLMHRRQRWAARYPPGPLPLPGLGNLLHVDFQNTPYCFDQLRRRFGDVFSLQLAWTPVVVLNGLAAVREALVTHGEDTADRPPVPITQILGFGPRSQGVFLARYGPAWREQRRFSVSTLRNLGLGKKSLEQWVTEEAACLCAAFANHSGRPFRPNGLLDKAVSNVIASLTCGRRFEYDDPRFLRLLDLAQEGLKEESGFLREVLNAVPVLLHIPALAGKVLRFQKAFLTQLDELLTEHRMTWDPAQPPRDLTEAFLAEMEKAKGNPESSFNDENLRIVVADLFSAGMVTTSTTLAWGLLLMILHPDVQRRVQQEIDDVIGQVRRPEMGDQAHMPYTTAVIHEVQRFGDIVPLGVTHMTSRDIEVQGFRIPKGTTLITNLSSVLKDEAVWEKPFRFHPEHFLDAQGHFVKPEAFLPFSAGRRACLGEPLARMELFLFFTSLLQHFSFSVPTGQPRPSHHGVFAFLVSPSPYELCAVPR

[16] = target: Voltage-gated inwardly rectifying potassium channel KCNH2 (Homo sapiens, UniProt Q12809); assay: Inhibition of human ERG expressed in HEK cells by patch-clamp assay; assay type: cell-based; conditions: hek293
Chain of Voltage-gated inwardly rectifying potassium channel KCNH2 (Q12809 whole entry): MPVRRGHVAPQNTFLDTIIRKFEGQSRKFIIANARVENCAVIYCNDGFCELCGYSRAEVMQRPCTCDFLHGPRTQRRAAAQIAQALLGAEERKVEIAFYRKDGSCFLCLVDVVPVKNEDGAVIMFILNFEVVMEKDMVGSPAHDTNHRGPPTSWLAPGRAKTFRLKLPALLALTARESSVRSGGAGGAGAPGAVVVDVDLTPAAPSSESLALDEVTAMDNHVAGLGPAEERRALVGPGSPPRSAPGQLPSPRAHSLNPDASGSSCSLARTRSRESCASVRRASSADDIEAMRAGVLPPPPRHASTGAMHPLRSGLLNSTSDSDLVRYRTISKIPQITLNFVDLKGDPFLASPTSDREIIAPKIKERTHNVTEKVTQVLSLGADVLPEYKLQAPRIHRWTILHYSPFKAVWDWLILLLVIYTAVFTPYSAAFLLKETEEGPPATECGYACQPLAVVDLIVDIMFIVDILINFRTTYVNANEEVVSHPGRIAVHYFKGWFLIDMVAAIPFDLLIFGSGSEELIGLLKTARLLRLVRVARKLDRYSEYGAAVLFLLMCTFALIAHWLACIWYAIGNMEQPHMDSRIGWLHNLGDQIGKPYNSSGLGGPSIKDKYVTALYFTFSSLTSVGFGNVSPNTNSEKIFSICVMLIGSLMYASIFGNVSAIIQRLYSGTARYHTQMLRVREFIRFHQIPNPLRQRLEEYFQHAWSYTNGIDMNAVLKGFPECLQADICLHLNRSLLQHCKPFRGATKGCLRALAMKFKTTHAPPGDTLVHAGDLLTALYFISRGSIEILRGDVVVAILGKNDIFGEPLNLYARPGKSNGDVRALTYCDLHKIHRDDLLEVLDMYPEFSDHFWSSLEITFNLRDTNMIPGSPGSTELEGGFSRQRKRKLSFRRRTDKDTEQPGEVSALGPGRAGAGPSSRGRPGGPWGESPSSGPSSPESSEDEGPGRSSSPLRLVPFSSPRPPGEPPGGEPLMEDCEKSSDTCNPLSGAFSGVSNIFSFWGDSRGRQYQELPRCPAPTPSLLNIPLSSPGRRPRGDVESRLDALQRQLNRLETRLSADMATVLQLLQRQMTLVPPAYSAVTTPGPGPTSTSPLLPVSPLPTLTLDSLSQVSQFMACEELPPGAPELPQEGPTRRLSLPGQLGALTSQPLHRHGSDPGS

Platelet [17] = assay: Inhibition of ADP-induced platelet aggregation in human platelet rich plasma assessed as remaining activity at 500 nM by in-vitro light transmission aggregometry assay; assay type: functional
In short: (§2)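 Light transmission aggregometry in human platelet-rich plasma; compound incubated, aggregation triggered with 3 µM ADP; remaining activity (RA) recorded at a single compound level (1000, 500 or 100 nM).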

Platelet [18] = assay: Inhibition of ADP-induced platelet aggregation in human platelet rich plasma assessed as remaining activity at 100 nM by in-vitro light transmission aggregometry assay; assay type: functional; in short: as §2

T1 sequence (P08684 whole entry): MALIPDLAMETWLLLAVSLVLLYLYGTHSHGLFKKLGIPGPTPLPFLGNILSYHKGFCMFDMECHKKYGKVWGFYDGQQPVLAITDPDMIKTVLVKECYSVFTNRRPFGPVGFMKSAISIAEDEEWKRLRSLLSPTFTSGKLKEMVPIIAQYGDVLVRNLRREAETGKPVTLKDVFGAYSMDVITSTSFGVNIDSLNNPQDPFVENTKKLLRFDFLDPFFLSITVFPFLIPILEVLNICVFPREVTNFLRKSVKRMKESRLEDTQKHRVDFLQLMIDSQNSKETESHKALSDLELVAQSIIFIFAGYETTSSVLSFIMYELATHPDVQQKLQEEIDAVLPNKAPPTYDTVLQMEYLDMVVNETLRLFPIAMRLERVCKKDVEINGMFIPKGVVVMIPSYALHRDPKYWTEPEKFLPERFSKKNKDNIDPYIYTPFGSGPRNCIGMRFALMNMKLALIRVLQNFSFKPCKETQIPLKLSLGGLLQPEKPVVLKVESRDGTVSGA

| inhibition (INH) (Cytochrome P450 3A4 [1]) | half-life [2] | inhibition (INH) (Cytochrome P450 2C9) | logD [3] | inhibition (INH) (Cytochrome P450 3A4 [4]) | AUC [5] | solubility [6] | clearance [7] | Cmax [8] | bioavailability [9] | IC50 (Platelet [10]; Homo sapiens, Platelet, Plasma) | solubility [11] | Vd [12] | Stability (Liver microsome [13]) | Stability (Liver microsome [15]) | IC50 (P2Y purinoceptor 12) | inhibition (INH) (Cytochrome P450 2D6) | Compound | Ratio IC50 [14] | inhibition (INH) [16] | Activity (Platelet [17]) | further results |
| --- | --- | --- | --- | --- | --- | --- | --- | --- | --- | --- | --- | --- | --- | --- | --- | --- | --- | --- | --- | --- | --- |
| Not Active | 33 min | Not Active | 0.8 | Not Active | 2.31 µM·h | soluble | 14 mL/min/kg | 2820 nM | 11% | 589 nM | soluble | 0.3 L/kg | Stable | Stable | 43 nM | Not Active | CCOC(=O)N1CCN(C(=O)[C@H](CCC(=O)O)NC(=O)c2cc([C@@H]3C[C@H]3COC)nc(-c3ccccc3)n2)CC1 | 14 | Not Active | 30% | – |
| – | 120 min | – | 1.9 | – | 6 µM·h | – | 17 mL/min/kg | 7620 nM | 33% | – | – | 0.4 L/kg | – | – | 4.8 nM | – | CCCCOC(=O)N1CCN(C(=O)[C@H](CCC(=O)O)NC(=O)c2cc([C@H]3C[C@@H]3COC)nc(-c3ccccc3)n2)CC1 | 6.4 | – | – | IC50 (Platelet [10]; platelet): 31 nM |
| Not Active | 37.8 min | Not Active | – | Not Active | 0.638 µM·h | soluble | 36 mL/min/kg | 683 nM | 8% | 32 nM | soluble | 1.8 L/kg | Stable | Stable | 16 nM | Not Active | CCOC(=O)N1CCN(C(=O)[C@H](CCC(=O)O)NC(=O)c2cc(N3CC[C@H](OC)C3)nc(-c3ccccc3)n2)CC1 | 2 | Not Active | <30% | Activity (Platelet [18]): <70% |

From ChEMBL document CHEMBL3351863, “Optimization of 2-phenyl-pyrimidine-4-carboxamides towards potent, orally bioavailable and selective P2Y(12) antagonists for inhibition of platelet aggregation” (Bioorg Med Chem Lett, 2014)
